Source: ChEMBL document CHEMBL4613248, “Twelfth-Position Deuteration of Nevirapine Reduces 12-Hydroxy-Nevirapine Formation and Nevirapine-Induced Hepatocyte Death” (J Med Chem, 2020)
One block for each compound: values may come before it.

Experiments:
[1] = Drug level in C57BL/6J mouse primary hepatocytes treated with 10 uM NVP assessed as Cytochrome P450-mediated compound formation incubated for 24 hrs by uHPLC-MS analysis; assay type: ADME, cell-based
Procedure, shortened: (§1)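 Fresh hepatocytes from male C57BL/6J mice (8–13 weeks), ≥85% viable on plating, adhered overnight, then given fresh medium with compound (final 0.1% DMSO vehicle) for 24 h in 12-well format. Culture medium deproteinized with acetonitrile (final 50%), dried, reconstituted in methanol; monooxygenated metabolites (2-, 3-, 12-OH) measured by uHPLC-MS/MS on Orbitrap. Four experimental replicates.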

[2] = Drug level in C57BL/6J mouse primary hepatocytes treated with 10 uM 2-D3NVP assessed as Cytochrome P450-mediated compound formation incubated for 24 hrs by uHPLC-MS analysis; assay type: ADME, cell-based; details: in the assay text read “12-D3NVP” for “2-D3NVP”; procedure, shortened: as §1
[3] = system: Cytochrome P450; experiment: Drug level in human primary hepatocytes treated with 10 uM NVP assessed as Cytochrome P450-mediated compound formation incubated for 24 hrs by uHPLC-MS analysis; assay type: ADME, cell-based
Procedure, shortened: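 Cryoplateable pooled human hepatocytes (10 mixed-sex donors per lot, three lots), ≥90% viable on plating, adhered overnight, then dosed in fresh InVitroGRO CP medium with antibiotics (vehicle 0.1% DMSO) for 24 h, 12-well format. Medium extracted by acetonitrile precipitation (final 50%), dried, reconstituted in methanol; 2-, 3- and 12-OH metabolites quantified by uHPLC-MS/MS on Orbitrap.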

[4] = system: Cytochrome P450; experiment: Drug metabolism in human liver microsomes assessed as Cytochrome P450-mediated formation of 12-OHNVP by measuring Kcat/Km ratio in presence of NADPH regenerating reagents by uHPLC-MS/MS analysis
Procedure, shortened: (§2)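 Pooled human liver microsomes (2.5 mg/mL) in potassium phosphate; substrate (1–400 μM) prewarmed 5 min at 37 °C with NADPH-regenerating system, started with microsomes, 30 min at 37 °C. 12-OH product quantified by uHPLC-MS/MS Orbitrap against 12-OHNVP standard curve made in microsomes without NADPH. Kcat/Km taken as slope of linear rate vs substrate fit at nonsaturating 0–50 μM.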

[5] = Drug metabolism in C57BL/6J mouse primary hepatocytes assessed as 12-O-GlucD2NVP metabolite formation at 10 uM incubated for 24 hrs by uHPLC-MS analysis; assay type: ADME, cell-based, Hepatocyte
Procedure, shortened: (§3)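 Fresh hepatocytes from male C57BL/6J mice (8–13 weeks), adhered overnight, then 10 μM substrate or vehicle (0.1% DMSO) for 24 h. Medium extracted with acetonitrile (50% final), dried, reconstituted in methanol; uHPLC-Orbitrap targeted SIM plus PRM (monooxygenated metabolites) or high-resolution ions (O-glucuronides, 459.1510/462.1700 ±5 ppm); four experimental replicates.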

[6] = Drug metabolism in human assessed as formation of 12-OH-NVP; assay type: ADME
[7] = Drug metabolism in C57BL/6J mouse primary hepatocytes assessed as Cytochrome P450-mediated formation of 2-OHNVP at 10 uM incubated for 24 hrs by uHPLC-MS analysis; assay type: ADME, cell-based; procedure, shortened: as §3
[8] = Drug metabolism in C57BL/6J mouse primary hepatocytes assessed as O-GlucNVP metabolite formation at 10 uM incubated for 24 hrs by uHPLC-MS analysis; assay type: ADME, cell-based, Hepatocyte; procedure, shortened: as §3
[9] = system: Cytochrome P450; experiment: Drug metabolism in human liver microsomes assessed as Cytochrome P450-mediated formation of 3-OHNVP formation at 5 to 400 uM in presence of NADPH regenerating reagents by uHPLC-MS/MS analysis; assay type: ADME
Procedure, shortened: (§4)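 Pooled human liver microsomes (2.5 mg/mL) with NADPH-regenerating system, substrate 5–400 μM, 30 min at 37 °C, 0.1% DMSO (0.2% at 400 μM); 2- and 3-OH metabolites by uHPLC-MS/MS Orbitrap; three replicates, mean ± SD.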

[10] = Drug metabolism in C57BL/6J mouse primary hepatocytes assessed as Cytochrome P450-mediated formation of 8-OHNVP at 10 uM incubated for 24 hrs by uHPLC-MS analysis; assay type: ADME, cell-based; procedure, shortened: as §3
[11] = system: Cytochrome P450; experiment: Drug metabolism in human liver microsomes assessed as Cytochrome P450-mediated formation of 12-OHNVP at 1 to 400 uM in presence of NADPH regenerating reagents by uHPLC-MS/MS analysis; assay type: ADME; procedure, shortened: as §2
[12] = system: Cytochrome P450; experiment: Drug metabolism in human primary hepatocytes assessed as Cytochrome P450-mediated formation of 3-OHNVP at 10 uM incubated for 24 to 48 hrs by uHPLC-MS analysis; assay type: ADME, cell-based
Procedure, shortened: (§5)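 Cryoplateable pooled human hepatocytes (10 mixed-sex donors per pool, three lots), adhered overnight, then 10 μM substrate or vehicle (0.1% DMSO) for 24 or 48 h in InVitroGRO CP medium. Medium extracted with 50% acetonitrile, dried, reconstituted in methanol; uHPLC-Orbitrap MS/MS for monooxygenated metabolites, high-resolution MS for O-glucuronide.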

[13] = Drug metabolism in human primary hepatocytes assessed as O-GlucNVP metabolite formation at 10 uM incubated for 24 hrs by uHPLC-MS analysis; assay type: ADME, cell-based, Hepatocyte; procedure, shortened: as §5
[14] = system: Hepatocyte; experiment: Toxicity in C57BL/6J mouse primary hepatocytes assessed as reduction in cell viability by measuring EtBr-positive cell nuclei level at 400 uM incubated for 8 hrs by EtBr/AcrO staining based assay (reference value: 19%)
Procedure, shortened: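 Fresh male C57BL/6J mouse hepatocytes on collagen-coated coverslips, 400 μM compound or vehicle (0.2% DMSO) for 8 h; 10 μM staurosporine as positive control. Ethidium bromide/acridine orange costaining, imaging, percentage of EtBr-positive nuclei scored as dead cells; unpaired two-tailed t test.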

[15] = Drug metabolism in C57BL/6J mouse primary hepatocytes assessed as Cytochrome P450-mediated formation of 12-OHNVP at 10 uM incubated for 24 hrs by uHPLC-MS analysis; assay type: ADME, cell-based; procedure, shortened: as §3
[16] = system: Cytochrome P450; experiment: Drug metabolism in human primary hepatocytes assessed as Cytochrome P450-mediated formation of 2-OHNVP at 10 uM incubated for 24 to 48 hrs by uHPLC-MS analysis; assay type: ADME, cell-based; procedure, shortened: as §5
[17] = Drug metabolism in C57BL/6J mouse primary hepatocytes assessed as Cytochrome P450-mediated formation of 3-OHNVP at 10 uM incubated for 24 hrs by uHPLC-MS analysis; assay type: ADME, cell-based; procedure, shortened: as §3
[18] = system: Cytochrome P450; experiment: Drug metabolism in human liver microsomes assessed as Cytochrome P450-mediated formation of 2-OHNVP formation at 5 to 400 uM in presence of NADPH regenerating reagents by uHPLC-MS/MS analysis; assay type: ADME; procedure, shortened: as §4
[19] = Plasma concentration in human; assay type: ADME, cell-free

Drug uptake [1]: Metabolite_Detected
Structure (SMILES): O=C1Nc2c(CO)ccnc2N(C2CC2)c2ncccc21

Drug uptake [2]: Metabolite_Detected
Structure (SMILES): [2H]C([2H])([2H])c1c(O)cnc2c1NC(=O)c1cccnc1N2C1CC1

Drug uptake [1]: Metabolite_Detected
Drug uptake [3]: Metabolite_Detected
Structure (SMILES): Cc1c(O)cnc2c1NC(=O)c1cccnc1N2C1CC1

Drug uptake [2]: Metabolite_Detected
Structure (SMILES): [2H]C([2H])([2H])c1cc(O)nc2c1NC(=O)c1cccnc1N2C1CC1

Drug uptake [2]: Metabolite_Detected
Structure (SMILES): [2H]C([2H])(O)c1ccnc2c1NC(=O)c1cccnc1N2C1CC1

Drug uptake [1]: Metabolite_Detected
Drug uptake [3]: Metabolite_Detected
Structure (SMILES): Cc1cc(O)nc2c1NC(=O)c1cccnc1N2C1CC1

Structure (SMILES): Cc1ccnc2c1NC(=O)c1cccnc1N2C1CC1 [NEVIRAPINE]
Kcat/Km [4]: 1.4 M⁻¹ s⁻¹
Drug metabolism [5]: Metabolite_Notdetected
Drug metabolism [6]: 1.3 µM
Drug metabolism [7]: Metabolite_Detected
Drug metabolism [8]: Metabolite_Detected
Drug metabolism [9]: Metabolite_Detected
Drug metabolism [10]: Metabolite_Notdetected
Drug metabolism [11]: Metabolite_Detected
Drug metabolism [12]: Metabolite_Detected
Drug metabolism [13]: Metabolite_Detected
Activity [14]: 52.6%
Drug metabolism [15]: Metabolite_Detected
Drug metabolism [16]: Metabolite_Detected
Drug metabolism [17]: Metabolite_Detected
Drug metabolism [18]: Metabolite_Detected
concentration [19]: 16 µM
